Experimental data published in PubChem BioAssay AID588483 (Southern Research Specialized Biocontainment Screening …, 2011).
“And” between values parts separate entries of the source, which are not always exact repeats. Equal entries are not always repeated. The source made the active and inactive calls.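 Rule for the calls: active = viability below 70% at any tested concentration, read as cytotoxicity; inactive = the rest.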

Columns and labels:
[1] = viability loss of uninfected HEp-2 cells – cell-based, synthesized compounds, set 14, cytotoxicity control for RSV inhibitor project, dose response (AID 588483); conditions: HEp-2 cell viability, luminescence (cytotoxicity counter-screen); at 150 µM (top of the series)
Procedure, shortened: (§1)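 System: uninfected HEp-2 human cells, no virus added; amount: 10,595 HEp-2 cells per well; buffer or medium: DMEM/F12 medium supplemented with heat-inactivated fetal bovine serum; incubation: 6 days at 37 °C; detection: CellTiter-Glo luminescence; read-out: % viability and fitted CC50 (bounds 0 and 100); replicates: triplicate wells per compound concentration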

[2] = system: HEp-2 cell viability, luminescence (cytotoxicity counter-screen); assay: as above
Procedure, shortened: as §1

Row | SMILES | viability [1] | CC50 [2] [µM]
1 | O=C(O)c1ccc(Cn2c(=O)n(Cc3ccc(C(=O)NCC4COC4)cc3)c(=O)c3ccccc32)cc1 | 119% (inactive) and 107% (inactive) | 
2 | CN(C)c1ccc(Cn2c(=O)n(Cc3ccc(C(=O)NCC4COC4)cc3)c(=O)c3ccccc32)cc1 |  | 29.7
